# Values joined by “and” are separate entries in the source; they are usually repeats but may differ in a detail not shown here. Equal values may be shown once.
# Experiments:
# [1] = system: Fibroblast; experiment: Multiplex assay against human fibroblast; type: toxicity, cell-based; conditions: number of replicates 2
# Procedure, shortened: (§1)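 Per cents of healthy-nucleus cells form the tubulin, mitochondrial-mass and membrane-permeability phenotype values. Live cells were stained at seeding with Hoechst33342, BioTracker Green Microtubule Cytoskeleton Dye, MitoTracker Red and Annexin V Alexa Fluor 680. After compound addition they were imaged on a CQ1 microscope at 37°C and 5% CO2, and CellPathfinder machine-learning gating split them into Hoechst high-intensity objects or normal cells, normal cells into healthy, pyknosed or fragmented nuclei, and pyknosed cells into mitotic or apoptotic.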
# [2] = system: HEK-293T; experiment: Multiplex assay against HEK293T; type: toxicity, cell-based; conditions: human, number of replicates 2; procedure, shortened: as §1
# [3] = 12 h, 1 µM, compound concentration 1 uM
# [4] = 12 h, 10 µM, compound concentration 10 uM
# [5] = 24 h, 1 µM, compound concentration 1 uM
# [6] = 24 h, 10 µM, compound concentration 10 uM
# [7] = 48 h, 1 µM, compound concentration 1 uM
# [8] = 48 h, 10 µM, compound concentration 10 uM
smiles,measurement,setting,value
CC1(C)C(=O)N([C@H]2CCc3c(O)cccc32)c2nc(Nc3cccc(CN4CCCC4)c3)ncc21,Population Apoptotic (%),[1]; [3],38% and 68%
same,Population Fragmented Nuclei (%),[1]; [3],14% and 18%
same,Population Healthy Nuclei (%),[1]; [3],75% and 64%
same,Population Hoechst High Intensity Objects (%),[1]; [3],0%
same,Population Membrane Permeable-Phenotype (%),[1]; [3],5%
same,Population Mitochondria Different-Phenotype (%),[1]; [3],0% and 4%
same,Population Mitotic Cells (%),[1]; [3],61% and 31%
same,Population Normal (%),[1]; [3],100%
same,Population Pyknosed Nuclei (%),[1]; [3],9% and 17%
same,Population Tubulin-Different-Phenotype (%),[1]; [3],22% and 16%
same,Total Cell Count,[1]; [3],136 and 183
same,Population Apoptotic (%),[1]; [4],77% and 80%
same,Population Fragmented Nuclei (%),[1]; [4],22% and 20%
same,Population Healthy Nuclei (%),[1]; [4],43% and 42%
same,Population Hoechst High Intensity Objects (%),[1]; [4],1%
same,Population Membrane Permeable-Phenotype (%),[1]; [4],9% and 4%
same,Population Mitochondria Different-Phenotype (%),[1]; [4],16% and 12%
same,Population Mitotic Cells (%),[1]; [4],22% and 20%
same,Population Normal (%),[1]; [4],98%
same,Population Pyknosed Nuclei (%),[1]; [4],33% and 37%
same,Population Tubulin-Different-Phenotype (%),[1]; [4],67% and 54%
same,Total Cell Count,[1]; [4],150 and 191
same,Population Apoptotic (%),[1]; [5],62% and 70%
same,Population Fragmented Nuclei (%),[1]; [5],18% and 20%
same,Population Healthy Nuclei (%),[1]; [5],67% and 64%
same,Population Hoechst High Intensity Objects (%),[1]; [5],0%
same,Population Membrane Permeable-Phenotype (%),[1]; [5],5% and 2%
same,Population Mitochondria Different-Phenotype (%),[1]; [5],2% and 8%
same,Population Mitotic Cells (%),[1]; [5],37% and 29%
same,Population Normal (%),[1]; [5],99%
same,Population Pyknosed Nuclei (%),[1]; [5],13% and 15%
same,Population Tubulin-Different-Phenotype (%),[1]; [5],22% and 24%
same,Total Cell Count,[1]; [5],118 and 154
same,Population Apoptotic (%),[1]; [6],95% and 93%
same,Population Fragmented Nuclei (%),[1]; [6],25% and 22%
same,Population Healthy Nuclei (%),[1]; [6],16%
same,Population Hoechst High Intensity Objects (%),[1]; [6],0% and 1%
same,Population Membrane Permeable-Phenotype (%),[1]; [6],7% and 8%
same,Population Mitochondria Different-Phenotype (%),[1]; [6],21% and 33%
same,Population Mitotic Cells (%),[1]; [6],4% and 6%
same,Population Normal (%),[1]; [6],99% and 98%
same,Population Pyknosed Nuclei (%),[1]; [6],58% and 61%
same,Population Tubulin-Different-Phenotype (%),[1]; [6],46% and 79%
same,Total Cell Count,[1]; [6],176 and 153
same,Population Apoptotic (%),[1]; [7],69% and 79%
same,Population Fragmented Nuclei (%),[1]; [7],13% and 14%
same,Population Healthy Nuclei (%),[1]; [7],61% and 52%
same,Population Hoechst High Intensity Objects (%),[1]; [7],0%
same,Population Membrane Permeable-Phenotype (%),[1]; [7],18% and 15%
same,Population Mitochondria Different-Phenotype (%),[1]; [7],4% and 0%
same,Population Mitotic Cells (%),[1]; [7],30% and 20%
same,Population Normal (%),[1]; [7],100% and 99%
same,Population Pyknosed Nuclei (%),[1]; [7],24% and 32%
same,Population Tubulin-Different-Phenotype (%),[1]; [7],32% and 20%
same,Total Cell Count,[1]; [7],105 and 132
same,Population Apoptotic (%),[1]; [8],97% and 95%
same,Population Fragmented Nuclei (%),[1]; [8],15% and 19%
same,Population Healthy Nuclei (%),[1]; [8],17%
same,Population Hoechst High Intensity Objects (%),[1]; [8],2%
same,Population Membrane Permeable-Phenotype (%),[1]; [8],14% and 20%
same,Population Mitochondria Different-Phenotype (%),[1]; [8],28% and 40%
same,Population Mitotic Cells (%),[1]; [8],2% and 4%
same,Population Normal (%),[1]; [8],97%
same,Population Pyknosed Nuclei (%),[1]; [8],67% and 62%
same,Population Tubulin-Different-Phenotype (%),[1]; [8],61% and 64%
same,Total Cell Count,[1]; [8],126 and 145
same,Population Apoptotic (%),[2]; [3],51% and 69%
same,Population Fragmented Nuclei (%),[2]; [3],1% and 2%
same,Population Healthy Nuclei (%),[2]; [3],83% and 87%
same,Population Hoechst High Intensity Objects (%),[2]; [3],19% and 21%
same,Population Membrane Permeable-Phenotype (%),[2]; [3],1%
same,Population Mitochondria Different-Phenotype (%),[2]; [3],70% and 76%
same,Population Mitotic Cells (%),[2]; [3],48% and 30%
same,Population Normal (%),[2]; [3],80% and 78%
same,Population Pyknosed Nuclei (%),[2]; [3],14% and 10%
same,Population Tubulin-Different-Phenotype (%),[2]; [3],89% and 94%
same,Total Cell Count,[2]; [3],252 and 277
same,Population Apoptotic (%),[2]; [4],80% and 74%
same,Population Fragmented Nuclei (%),[2]; [4],1% and 2%
same,Population Healthy Nuclei (%),[2]; [4],80% and 77%
same,Population Hoechst High Intensity Objects (%),[2]; [4],18% and 19%
same,Population Membrane Permeable-Phenotype (%),[2]; [4],2% and 0%
same,Population Mitochondria Different-Phenotype (%),[2]; [4],93% and 97%
same,Population Mitotic Cells (%),[2]; [4],19% and 25%
same,Population Normal (%),[2]; [4],81% and 80%
same,Population Pyknosed Nuclei (%),[2]; [4],17% and 20%
same,Population Tubulin-Different-Phenotype (%),[2]; [4],96% and 97%
same,Total Cell Count,[2]; [4],216 and 218
same,Population Apoptotic (%),[2]; [5],88% and 33%
same,Population Fragmented Nuclei (%),[2]; [5],4% and 3%
same,Population Healthy Nuclei (%),[2]; [5],88% and 86%

# From ChEMBL document CHEMBL5303300, “EUbOPEN Chemogenomics Library - Multiplex” (2023)
